This is an account of results in PMC3529830 (Chemistry & biology, 2012).

Data set [1] relates to P. falciparum. Briefly: P. falciparum replication assay. The settings on record: Plasmodium falciparum, read-out: EC50, parasite replication. The class given is cell-based.
Data set [2] concerns non-confluent human foreskin fibroblast (HFF) cells. Briefly: HFF cell toxicity assay. The conditions noted are these: read-out: EC50, host cell killing. The class given is cell-based.
For data set [3], the target named is putative β5 subunit of P. falciparum proteasome (Plasmodium falciparum, UniProt Q8IJT1). Briefly: Proteasome activity in intact inhibitor-treated trophozoites by MV151 labeling. It is filed as cell-based. The essentials:
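P. falciparum culture at ~15% parasitemia; intact trophozoites exposed 1 hr to a range of inhibitor concentrations, then pelleted and washed 3× in fresh medium. Hypotonic lysis (50 mM Tris pH 7.4, 5 mM MgCl2, 1 mM DTT) on ice 1 hr. ≥2 μg lysate labeled with 2 μM MV151, 37°C 1 hr. Run on 12% SDS-PAGE, TAMRA fluorescence scan. Band intensity expressed as % of DMSO; curve fit to IC50; 3 independent experiments.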

The subject of another data set is P. falciparum proteasome. Briefly: Recovery of P. falciparum proteasome activity after inhibitor washout. The class given is cell-based, Plasmodium falciparum.
The subject of a further data set is P. berghei. Briefly: P. berghei mouse model of malaria, parasitemia. The class given is in vivo, Plasmodium berghei in Balb/c mice. The conditions noted are these: tolerated dose, I.V. daily for 3 consecutive days.
In data set [4] the test system is P. falciparum gametocytes. In words: P. falciparum gametocyte viability assay. The class given is cell-based, Plasmodium falciparum. The conditions noted are these: 24 hr treatment.
The conditions of data set [5]: 5 consecutive days of treatment; ref Demo et al., 2007; cited from earlier work.
Data set [6] can be described thus: Host toxicity in P. berghei infected mice during treatment. The conditions noted are these: daily I.V. doses, scruffy coat, significant weight loss.
The conditions of data set [7]: rat P. berghei model; ref Gantt et al., 1998; cited from earlier work.
The test system of a further data set is A549 cells. The conditions noted are these: 1 μM; ref Czesny et al., 2009; cited from earlier work.
The test system of the next data set is NIH3T3 cells. The settings on record: 1 μM; ref Czesny et al., 2009; cited from earlier work.
The test system of data set [8] is P. falciparum. The settings on record: 1 μM; ref Czesny et al., 2009; cited from earlier work.

Structures are written as SMILES.

As for `CC(C)C[C@H](NC(=O)[C@H](CCc1ccccc1)NC(=O)CN1CCOCC1)C(=O)N[C@@H](Cc1ccccc1)C(=O)N[C@@H](CC(C)C)C(=O)[C@@]1(C)CO1` [carfilzomib, Carfilzomib], the EC50 (usually the midpoint of the concentration-response curve) in the data set on P. falciparum [1] turned out to be 28.8 nM; in [2], 492 nM. The IC50 (in general, the concentration at which inhibition is half-maximal) in data set [3] is 25 nM. Besides, the “inhibitor exposure necessary to prevent recovery of proteasome activity” value in the data set with P. falciparum proteasome (100 nM dose, activity determined 10 hr after washout) is on record as “at least 6 hr”. Moreover, the “recovery of proteasome activity after washout” value in the data set on P. falciparum proteasome (1 μM, 1 hr treatment, 47 hrs after compound washout) is given as “substantial recovery of proteasome activity”. In addition, the “time to recovery of proteasome activity after inhibitor removal” value with P. falciparum proteasome (1 hr treatment of trophozoites, washout, depending on the dose) is not above 24 h. In the data set with P. berghei, the “effect on parasite burden” value was “only a very minor effect on parasite burden at day 3”. Also, in [4], the activity against gametocytes entry is on record as “effective towards gametocytes”. In [5], the maximum tolerable dose is on record as 2 mg/kg. Also, in [6], the “dose at which mice started to develop signs of compound toxicity” value is reported as 1 mg/kg.
In the case of `CC(=O)N[C@@H](CSC(=O)[C@]1([C@@H](O)C(C)C)NC(=O)[C@H](C)[C@@H]1O)C(=O)O` [lactacystin, Lactacystin], the host toxicity result in data set [7] is on record as “significant host toxicity”.
Consider `CC[C@H](C)[C@H](NC(=O)[C@H]([C@@H](C)CC)N(C)C(C)=O)C(=O)N[C@H](C(=O)N[C@@H](CC(C)C)C(=O)[C@@]1(C)CO1)[C@@H](C)O` [epoxomicin], for which the decrease in viability with A549 cells and with NIH3T3 cells was 20% in each case. Further, in the data set on P. falciparum [8], the “effect on P. falciparum replication” value is “completely blocking”.
